The record followed here is ChEMBL document CHEMBL2390828, “Synthesis and biological characterization of spiro[2H-(1,3)-benzoxazine-2,4'-piperidine] based histone deacetylase inhibitors” (Eur J Med Chem, 2013).

Calls of active or inactive are those of the source. The calls are words filed in the database; no cut-off is given here.

In series [1] the test system is Mus musculus. Nature of the series: Toxicity in CD1 mouse xenografted with human HCT116 cells assessed as body weight change at 75 to 150 mg/kg, po qd administered 5 days a week for 2 weeks. The format is organism-based, HCT-116. Further details: dose 75-150 mg/kg, route oral. The note with it: in vivo. In outline: (§1)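 Female CD-1 nude mice received 5 × 10⁶ HCT116 cells subcutaneously in the flank. Once tumours reached 100 mm³, dosing was 75 or 150 mg/kg orally, once daily, 5 days/week for 2 weeks. Tumour volume and body weight were followed. Tumour/control (T/C) ratio was calculated against vehicle controls.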

Series [2] relates to Mus musculus. As to the kind of experiment: Inhibition of HDAC in human HCT116 cells […] in CD1 mouse at 75 to 150 mg/kg, po administered 5 days a week for 2 weeks by immunohistochemistry relative to control. The format is functional, organism-based. The note with it: HCT-116. In outline: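 Tumours came from HCT116 xenograft-bearing CD-1 nude mice dosed orally at 75 or 150 mg/kg once daily, 5 days/week for 2 weeks. Sections were taken at the end of treatment from vehicle and treated mice. Histone acetylation was stained by immunohistochemistry (anti-acetyl H4 clone T25, 1:13,000) and scored by positive cells and signal intensity.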

Series [3] in a line: AUC (0 to infinity) in CD1 mouse at 5 mg/kg, iv. The format is ADME, organism-based. Also on record: time infinity, dose 5 mg/kg, route intravenous. The following applies: plasma. In outline: (§2)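 CD-1 mice got single doses of 5 mg/kg iv or 15 mg/kg orally. The iv vehicle was water with 3% DMSO and 9.7% encapsin. The oral vehicle was water with 5% DMSO and 9.5% encapsin. Plasma PK parameters were calculated, including AUC0–∞, clearance, half-life, Vss, cmax and oral bioavailability.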

The next series deals with Histone deacetylase. As to the kind of experiment: Inhibition of HDAC in human Hela cell nuclear extract after 15 mins. The format is protein assay.
Series [4] in a line: Clearance in CD1 mouse at 5 mg/kg, iv and 15 mg/kg, po. It is filed as ADME, organism-based. The following applies: in vivo. In outline: as §2
Series [5] is described as follows: Oral bioavailability in CD1 mouse at 15 mg/kg. The note with it: in vivo.
Series [6] relates to HCT-116. Nature of the series: Antitumor activity against human HCT116 cells […] in po dosed CD1 mouse administered 5 days a week for 2 weeks relative to control. It is filed as functional, organism-based. In outline: as §1
In the next series the target is Histone deacetylase 2 (Homo sapiens, UniProt Q92769). As to the kind of experiment: Inhibition of HDAC2 (unknown origin).
Sequence of Histone deacetylase 2 (Q92769 whole entry): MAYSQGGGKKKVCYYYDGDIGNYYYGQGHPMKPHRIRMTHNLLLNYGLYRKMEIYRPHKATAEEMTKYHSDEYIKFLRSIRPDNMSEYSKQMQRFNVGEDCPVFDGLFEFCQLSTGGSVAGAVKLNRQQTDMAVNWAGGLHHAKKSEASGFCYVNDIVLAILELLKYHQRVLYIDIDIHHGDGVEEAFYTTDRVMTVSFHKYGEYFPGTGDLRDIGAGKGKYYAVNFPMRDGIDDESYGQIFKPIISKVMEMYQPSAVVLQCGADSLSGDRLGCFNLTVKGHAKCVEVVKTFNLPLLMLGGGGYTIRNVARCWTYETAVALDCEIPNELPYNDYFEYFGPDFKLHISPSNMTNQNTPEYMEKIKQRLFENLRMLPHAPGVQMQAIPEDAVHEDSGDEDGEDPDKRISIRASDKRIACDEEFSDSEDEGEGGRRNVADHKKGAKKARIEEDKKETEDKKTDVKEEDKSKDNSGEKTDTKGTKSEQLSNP
Series [7] in a line: Cmax in CD1 mouse at 5 mg/kg, iv. Also on record: dose 5 mg/kg, route intravenous. The format is ADME, organism-based. The following applies: in vivo. In a few lines:
as §2

Series [8] has as its system HCT-116. Nature of the series: Induction of apoptosis in human HCT116 cells assessed as increase in sub-G1 population after 24 hrs by propidium iodide staining-based FACS analysis. It is filed as functional, cell-based. In outline:
(§3)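 HCT116 colon carcinoma cells were exposed to several concentrations for 24 h. Cell-cycle profiles were read by flow cytometry, with G0/G1, G2/M and sub-G1 fractions scored.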
(Flow cytometry measures light scatter and fluorescence of single cells or particles in a stream.)

Another series has as its system K562. Nature of the series: Cytotoxicity against human K562 cells. The format is functional, cell-based.
Series [9] in a line: Tmax in CD1 mouse at 5 mg/kg, iv and 15 mg/kg, po. The format is ADME, organism-based. The note with it: in vivo. In a few lines:
as §2

The subject of a further series is A549. Nature of the series: Cytotoxicity against human A549 cells. The format is functional, cell-based.
A short description of series [10]: Metabolic stability in human liver microsomes after 30 mins by LC-MS/MS analysis. The format is ADME, Microsome. The note with it: read-out: Stability. In a few lines: (§4)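 Compounds were incubated with mouse or human liver microsomal preparation for 30 min at 37 °C. The reaction was stopped with CH3CN. Unmetabolized compound was quantified by LC-MS/MS in MRM mode and reported as percent remaining. Replicates n ≥ 2, mean values given.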
Background: Microsomes from liver hold many membrane-bound enzymes, among them those of drug oxidation.

Series [11] concerns the target Histone deacetylase (Homo sapiens) (UniProt Q13547+O15379+Q9UBN7+Q92769+Q9UQL6+Q8WUI4+Q9BY41+Q96DB2+P56524+Q9UKV0+Q969S8). Nature of the series: Inhibition of HDAC in human K562 cells assessed as increase in histone acetylation level after 2 to 8 hrs by flow cytometry. It is filed as cell-based. In outline: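 K562 cells were treated at 0.1, 0.5, 1 and 3 µM. Histone acetylation was measured by flow cytometry and reported as the ratio of acetylation level in treated over control cells.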

Series [12] deals with HCT-116. As to the kind of experiment: Cell cycle arrest in human HCT116 cells assessed as accumulation at G2/M phase at higher dose after 24 hrs by propidium iodide staining-based FACS analysis. It is filed as functional. In a few lines: as §3
A short description of series [13]: Cmax in CD1 mouse at 15 mg/kg, po. The following applies: CD1, mouse, in vivo.
For series [14], the target named is T1, Protein deacetylase HDAC6 (Homo sapiens, UniProt Q9UBN7).
T1 sequence (Q9UBN7 whole entry): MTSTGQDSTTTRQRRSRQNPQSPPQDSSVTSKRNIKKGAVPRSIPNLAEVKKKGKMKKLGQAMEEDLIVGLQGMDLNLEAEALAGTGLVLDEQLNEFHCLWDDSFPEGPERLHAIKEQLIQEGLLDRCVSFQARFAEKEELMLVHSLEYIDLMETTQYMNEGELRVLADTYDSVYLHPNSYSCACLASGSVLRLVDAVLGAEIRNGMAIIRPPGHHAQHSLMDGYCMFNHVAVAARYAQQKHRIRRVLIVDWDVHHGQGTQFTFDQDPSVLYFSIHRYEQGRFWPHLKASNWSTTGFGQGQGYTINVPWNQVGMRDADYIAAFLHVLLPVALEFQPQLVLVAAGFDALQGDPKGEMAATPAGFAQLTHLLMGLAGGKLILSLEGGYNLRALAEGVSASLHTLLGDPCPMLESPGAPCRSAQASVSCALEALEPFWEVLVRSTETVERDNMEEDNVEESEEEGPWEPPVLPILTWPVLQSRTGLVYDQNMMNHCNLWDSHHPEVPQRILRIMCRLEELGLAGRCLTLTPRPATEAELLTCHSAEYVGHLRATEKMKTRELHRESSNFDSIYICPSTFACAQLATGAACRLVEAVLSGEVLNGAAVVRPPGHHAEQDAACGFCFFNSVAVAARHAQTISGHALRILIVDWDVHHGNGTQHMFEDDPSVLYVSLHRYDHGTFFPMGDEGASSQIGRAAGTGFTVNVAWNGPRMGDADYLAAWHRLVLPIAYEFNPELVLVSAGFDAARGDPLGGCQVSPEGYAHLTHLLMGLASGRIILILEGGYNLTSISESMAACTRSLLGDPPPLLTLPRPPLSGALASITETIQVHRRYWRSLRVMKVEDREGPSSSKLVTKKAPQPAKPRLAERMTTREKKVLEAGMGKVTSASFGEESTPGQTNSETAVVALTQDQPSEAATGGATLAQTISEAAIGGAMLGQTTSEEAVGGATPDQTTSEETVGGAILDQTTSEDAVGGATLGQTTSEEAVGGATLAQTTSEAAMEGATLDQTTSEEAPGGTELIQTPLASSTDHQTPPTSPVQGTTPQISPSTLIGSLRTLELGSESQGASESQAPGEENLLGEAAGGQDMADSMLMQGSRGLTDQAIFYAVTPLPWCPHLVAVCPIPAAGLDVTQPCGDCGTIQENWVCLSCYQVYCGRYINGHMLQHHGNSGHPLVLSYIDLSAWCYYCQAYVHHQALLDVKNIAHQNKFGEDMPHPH
As to the kind of experiment: Inhibition of HDAC6 (unknown origin).

Series [15] concerns HCT-116. As to the kind of experiment: Antitumor activity against human HCT116 cells […] in CD1 mouse at 150 mg/kg, po administered 5 days a week for 2 weeks relative to control. It is filed as functional. In outline: as §1
Series [16] relates to HCT-116. Nature of the series: Cell cycle arrest in human HCT116 cells assessed as accumulation at G0/G1 phase at lower dose after 24 hrs by propidium iodide staining-based FACS analysis. It is filed as functional. In a few lines: as §3
In series [17] the test system is HCT-116. Nature of the series: Cytotoxicity against human HCT116 cells. It is filed as functional, cell-based.
Series [18] in a line: Permeability from apical to basolateral side across human Caco2 cells after 2 hrs by LC-MS analysis. The format is ADME, cell-based. The following applies: Caco-2, read-out: permeability. On the technique in general: Passage across Caco-2 layers is used to estimate intestinal permeability.
The target of a further series is Histone deacetylase 3 (Homo sapiens, UniProt O15379). As to the kind of experiment: Inhibition of HDAC3 (unknown origin).
Sequence of Histone deacetylase 3 (O15379 whole entry): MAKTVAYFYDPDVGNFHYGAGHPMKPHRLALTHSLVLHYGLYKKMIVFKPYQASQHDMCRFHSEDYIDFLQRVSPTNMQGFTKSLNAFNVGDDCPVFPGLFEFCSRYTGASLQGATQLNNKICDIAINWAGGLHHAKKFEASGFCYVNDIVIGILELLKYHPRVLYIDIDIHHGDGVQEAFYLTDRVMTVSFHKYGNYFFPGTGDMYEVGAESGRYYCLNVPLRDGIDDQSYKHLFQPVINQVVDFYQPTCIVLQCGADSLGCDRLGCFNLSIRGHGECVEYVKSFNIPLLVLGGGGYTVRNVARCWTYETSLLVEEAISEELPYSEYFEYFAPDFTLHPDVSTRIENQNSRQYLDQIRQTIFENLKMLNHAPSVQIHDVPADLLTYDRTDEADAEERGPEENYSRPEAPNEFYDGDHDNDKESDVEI
Series [19] concerns HCT-116. As to the kind of experiment: Antitumor activity against human HCT116 cells […] in CD1 mouse at 75 mg/kg, po administered 5 days a week for 2 weeks relative to control. It is filed as functional. In a few lines: as §1
Series [20] can be described thus: AUC (0 to infinity) in CD1 mouse at 15 mg/kg, po. The format is ADME, organism-based. The note with it: plasma. Further details: time infinity, dose 15 mg/kg, route oral. In outline:
as §2

Series [21] in a line: Volume of distribution at steady state in CD1 mouse at 5 mg/kg, iv and 15 mg/kg, po. It is filed as ADME, organism-based. The note with it: in vivo, read-out: Vdss. In outline: as §2
Series [22] can be described thus: Metabolic stability in mouse liver microsomes after 30 mins by LC-MS/MS analysis. It is filed as ADME, Microsome. The following applies: read-out: Stability. In a few lines:
as §4

Series [23] in a line: Solubility of the compound at pH 7.4. The following applies: buffer. The format is physicochemical.
The nature of series [24]: Terminal half life in CD1 mouse at 5 mg/kg, iv and 15 mg/kg, po. It is filed as ADME, organism-based. The note with it: in vivo, read-out: beta t1/2 (converted). In a few lines:
as §2

Series [25] addresses T2, Voltage-gated inwardly rectifying potassium channel KCNH2 (Homo sapiens, UniProt Q12809). As to the kind of experiment: Inhibition of human ERG channel.
Series [26] addresses T2, Voltage-gated inwardly rectifying potassium channel KCNH2. As to the kind of experiment: Displacement of [3H]astemizole from human ERG channel transfected in HEK293 cells after 60 mins by liquid scintillation counting analysis. It is filed as cell-based.
In series [27] the test system is Mus musculus. As to the kind of experiment: Cmax in CD1 mouse at 15 mg/kg, po. The following applies: mouse, in vivo.

T2 sequence (Q12809 whole entry): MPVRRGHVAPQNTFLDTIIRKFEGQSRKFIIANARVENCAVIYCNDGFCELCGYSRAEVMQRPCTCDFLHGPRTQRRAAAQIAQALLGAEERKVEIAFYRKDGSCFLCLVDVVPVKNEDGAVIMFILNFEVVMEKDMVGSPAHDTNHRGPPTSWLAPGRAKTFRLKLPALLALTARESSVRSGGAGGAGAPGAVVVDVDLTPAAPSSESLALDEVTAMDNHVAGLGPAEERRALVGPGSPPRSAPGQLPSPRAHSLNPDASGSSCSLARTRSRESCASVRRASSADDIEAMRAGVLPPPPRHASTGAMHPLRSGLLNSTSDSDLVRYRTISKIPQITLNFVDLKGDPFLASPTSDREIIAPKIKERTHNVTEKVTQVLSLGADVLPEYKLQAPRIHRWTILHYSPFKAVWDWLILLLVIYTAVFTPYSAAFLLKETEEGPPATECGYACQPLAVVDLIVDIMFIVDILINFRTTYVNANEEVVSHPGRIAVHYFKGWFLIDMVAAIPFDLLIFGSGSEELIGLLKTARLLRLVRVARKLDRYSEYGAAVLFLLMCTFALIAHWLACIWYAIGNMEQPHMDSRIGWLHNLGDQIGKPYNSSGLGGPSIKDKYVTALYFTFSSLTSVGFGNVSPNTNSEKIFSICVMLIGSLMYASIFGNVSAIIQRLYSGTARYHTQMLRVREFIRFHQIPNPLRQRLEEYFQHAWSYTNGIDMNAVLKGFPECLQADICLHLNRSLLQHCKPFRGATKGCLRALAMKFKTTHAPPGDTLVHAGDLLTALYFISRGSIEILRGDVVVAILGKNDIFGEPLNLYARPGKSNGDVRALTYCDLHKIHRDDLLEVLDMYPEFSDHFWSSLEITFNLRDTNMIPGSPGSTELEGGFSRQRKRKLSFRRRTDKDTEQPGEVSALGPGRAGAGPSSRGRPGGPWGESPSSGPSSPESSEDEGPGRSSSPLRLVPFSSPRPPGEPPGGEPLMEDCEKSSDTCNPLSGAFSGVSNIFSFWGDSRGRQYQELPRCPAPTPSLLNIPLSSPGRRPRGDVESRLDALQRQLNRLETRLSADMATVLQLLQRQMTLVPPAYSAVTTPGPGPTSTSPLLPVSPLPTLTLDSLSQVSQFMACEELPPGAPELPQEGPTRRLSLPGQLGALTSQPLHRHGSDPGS

In general, AUC(0-inf) refers to the area under the concentration-time curve extrapolated to infinity. A high value points to more exposure. A word on the IC50: it is the concentration at which inhibition is half-maximal. What is called bioavailability is the share of a dose that reaches the circulation, judged against a reference dose that is usually intravenous. A high value points to good availability. One may read the Cmax as the maximum level reached in the sampled fluid or tissue. For orientation: Tmax means the time at which the peak concentration occurs. Broadly, the solubility is the dissolved amount per volume that the medium holds. A low value points to a poorly soluble substance. Turning to `O=C(/C=C/c1ccc2c(c1)C(=O)NC1(CCN(Cc3ccccc3)CC1)O2)NO`, the Activity result in the series on Mus musculus [1] is “Non-toxic”; in the series with HCT-116 [6], “Dose-dependent effect”; in the series on HCT-116 [8] it was “Dose-dependent effect”. For the same compound, the inhibition result in the series on Mus musculus [2] is “Active”. The AUC(0-inf) is 1530 ng·h/mL in [3] and 1960 ng·h/mL in series [20]. Moreover, the IC50 against Histone deacetylase came out at 83 nM; against Histone deacetylase 2, 192 nM; in the series with K562 it was 582 nM; in the series with A549, 1410 nM; in [14] it was 110 nM; in the series on HCT-116 [17], 515 nM. Further, it took 87 nM to reach half-maximal inhibition at Histone deacetylase 3 (IC50). Besides, in series [4], the clearance is 54.5 mL/min/kg. In addition, the bioavailability in series [5] was found to be 42.8%. Further, the Cmax in series [7] worked out at 13500 nM; in [13], 2710 nM. Besides, the Tmax in series [9] is 0.25 h. Further, the remaining at 0.5 h in series [10] was found to be 77%; in series [22] it was 75%. Besides, in [11], the inhibition entry was “Dose-dependent effect”. The outcome in the series on HCT-116 [12] and in the series on HCT-116 [16] was Active. The T/C came out at 0.33 in the series with HCT-116 [15] and 0.59 with HCT-116 [19]. In series [18], the Papp A→B at 2 h amounted to 0.4 ×10⁻⁶ cm/s. Besides, the Vd in [21] was 8.5 L/kg. The same compound registered a solubility in [23] greater than 200 µM. Further, the half-life in [24] is 13.4 h. Moreover, in [25], the “inhibition (INH)” value came out at 54%.

`O=C(/C=C/c1ccc2c(c1)C(=O)CC1(CCN(Cc3ccccc3)CC1)O2)NO`: the 50% inhibitory concentration (IC50) amounted to 3810 nM in series [26], 270 nM against Histone deacetylase 2, 103 nM in [14] and 65 nM at Histone deacetylase 3. The bioavailability in series [5] amounted to 31.5%. For the same compound, the remaining at 0.5 h in series [10] was determined as 55%; in series [22] it was 32%. In the series on Mus musculus [27], the highest level (Cmax) was 823 nM. Also, the Papp A→B at 2 h in series [18] amounted to 5.6 ×10⁻⁶ cm/s.
